According to ChEMBL document CHEMBL1137291, “p38 MAP kinase inhibitors. Part 5: discovery of an orally bio-available and highly efficacious compound based on the 7-amino-naphthyridone scaffold” (Bioorg Med Chem Lett, 2006):
Blank lines part the entries; values can stand above or below the compound they belong to.

Experiments:
[1] = system: Blood; assay: Inhibition of LPS-stimulated TNFalpha release in human whole blood; assay type: functional, tissue-based
[2] = system: Rattus norvegicus; assay: Reduction of TNFalpha production in rat LPS challenge model at 10 mg/kg, po after 3 hrs; assay type: functional; parameters: scale not given: the % may be the effect or the level left
[3] = system: THP-1; assay: Inhibition of TNFalpha release from LPS-stimulated human monocyte THP1 cells; assay type: functional, cell-based
[4] = system: Rattus norvegicus; assay: Inhibition of TNFalpha production in rat LPS challenge model at 3 mg/kg, po after 16 hrs; assay type: functional
[5] = Cmax in rat; assay type: ADME, organism-based; conditions: in vivo
Procedure, shortened: (§1)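 Sprague-Dawley rats (male where specified) were dosed orally at 1 mpk, in one case as a 0.5% methylcellulose suspension. Plasma exposure was followed to give oral bioavailability, AUC, C_max and half-life.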

[6] = system: Rattus norvegicus; assay: Inhibition of TNFalpha production in rat LPS challenge model at 3 mg/kg, po after 6 hrs; assay type: functional
[7] = Oral bioavailability in rat; assay type: ADME, organism-based; conditions: in vivo; procedure, shortened: as §1
[8] = system: Rattus norvegicus; assay: Inhibition of TNFalpha production in rat LPS challenge model at 3 mg/kg, po after 24 hrs; assay type: functional
[9] = Half life in rat; assay type: ADME, organism-based; conditions: in vivo; procedure, shortened: as §1
[10] = species: Rattus norvegicus; assay: Inhibition of paw swelling in AIA Lewis rat after 21 days; assay type: functional; conditions: 504 h
Procedure, shortened: (§2)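 Seven-week-old female Lewis rats had adjuvant injected into the left hind paw on day 0. Disease developed over 12 days, then rats were dosed orally at 0.1, 0.3, 1 or 3 mpk once daily for ten days. On days 0, 12 and 21 they were weighed, paw volumes measured and radiographs taken. Swelling of the secondary paw was scored.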

[11] = Half life in Sprague-Dawley rat at 1 mg/kg; assay type: ADME, organism-based; parameters: dose 1 mg/kg; conditions: in vivo; procedure, shortened: as §1
[12] = Oral bioavailability in Sprague-Dawley rat; assay type: ADME, organism-based; conditions: in vivo; procedure, shortened: as §1
[13] = Cmax in Sprague-Dawley rat at 1 mg/kg; assay type: ADME, organism-based; parameters: dose 1 mg/kg; conditions: in vivo; procedure, shortened: as §1
[14] = Volume of distribution in rhesus macaque; assay type: ADME, organism-based, Macaca mulatta; conditions: rhesus monkey, in vivo; read-out: Vdss
[15] = Clearance in Sprague-Dawley rat at 1 mg/kg; assay type: ADME, organism-based; parameters: dose 1 mg/kg; conditions: in vivo
[16] = system: Rattus norvegicus; assay: Inhibition of TNF-alpha production in rat LPS challenge model at 1 mg/kg, po after 24 hrs; assay type: functional
[17] = system: Mus musculus; assay: Inhibition of TNFalpha production in BALB/c mouse at 0.3 mg/kg up to 24hrs; assay type: functional
Procedure, shortened: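 Female Balb/c mice aged 12–16 weeks were given compound orally in 0.5% methylcellulose 22.5 h before LPS challenge. They were sacrificed 1.5 h after challenge, and plasma TNF-a was measured by ELISA.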

[18] = system: Rattus norvegicus; assay: Inhibition of paw swelling in AIA Lewis rat at 0.3 mg/kg, po after 21 days; assay type: functional; conditions: 504 h; procedure, shortened: as §2
[19] = system: Rattus norvegicus; assay: Inhibition of paw swelling in AIA Lewis rat at 0.1 mg/kg, po after 21 days; assay type: functional; conditions: 504 h; procedure, shortened: as §2
[20] = system: Rattus norvegicus; assay: Inhibition of TNFalpha production in rat LPS challenge model at 0.1 mg/kg, po after 24 hrs; assay type: functional
[21] = system: Rattus norvegicus; assay: Inhibition of paw swelling in AIA Lewis rat at 1 mg/kg, po after 21 days; assay type: functional; conditions: 504 h; procedure, shortened: as §2
[22] = Half life in rhesus macaque; assay type: ADME, organism-based, Macaca mulatta; conditions: rhesus monkey, in vivo
[23] = system: Rattus norvegicus; assay: Inhibition of TNF-alpha production in rat LPS challenge model at 0.3 mg/kg, po after 24 hrs; assay type: functional
[24] = Clearance in rhesus macaque; assay type: ADME, organism-based, Macaca mulatta; conditions: rhesus monkey, in vivo
[25] = Oral bioavailability in rhesus macaque; assay type: ADME, organism-based, Macaca mulatta; conditions: rhesus monkey, in vivo
[26] = system: Rattus norvegicus; assay: Inhibition of paw swelling in AIA Lewis rat at 3 mg/kg, po after 21 days; assay type: functional; conditions: 504 h; procedure, shortened: as §2
[27] = Volume of distribution in Sprague-Dawley rat at 1 mg/kg; assay type: ADME, organism-based; parameters: dose 1 mg/kg; conditions: in vivo, read-out: Vdss
[28] = Cmax in Sprague-Dawley rat at 1 mg/kg, po; assay type: ADME, organism-based; parameters: dose 1 mg/kg, route oral; conditions: in vivo; procedure, shortened: as §1
[29] = Half life in Sprague-Dawley rat at 1 mg/kg, po; assay type: ADME, organism-based; parameters: dose 1 mg/kg, route oral; conditions: in vivo; procedure, shortened: as §1
[30] = Bioavailability in Sprague-Dawley rat at 1 mg/kg, po; assay type: ADME, organism-based; conditions: in vivo; procedure, shortened: as §1

IC50 [1]: 121 nM
IC50 [3]: 4.5 nM
Structure (SMILES): O=c1ccc2c(-c3ccc(F)cc3F)nc(O)cc2n1-c1c(F)cccc1F
Activity [2]: 70%

Cmax [5]: 1 µM
IC50 [1]: 101 nM
bioavailability [7]: 57%
half-life [9]: 2 h
IC50 [3]: 6.6 nM
Structure (SMILES): O=c1ccc2c(-c3ccc(F)cc3F)nccc2n1-c1c(Cl)cccc1Cl
inhibition in vivo at 3 mg/kg [4]: 37%
inhibition in vivo at 3 mg/kg [6]: 61%
inhibition in vivo at 3 mg/kg [8]: 27%

IC50 [1]: 86.1 nM
IC50 [3]: 40.5 nM
Structure (SMILES): O=c1ccc2c(-c3ccc(F)cc3F)nccc2n1-c1ccccc1Cl

half-life [11]: 6.5 h
bioavailability [12]: 68%
Cmax [13]: 3.5 µM
Vd [14]: 0.9 L/kg
clearance [15]: 1.6 mL/min/kg
IC50 [1]: 34 nM
half-life [22]: 11.6 h
IC50 [3]: 0.69 nM
clearance [24]: 1.3 mL/min/kg
bioavailability [25]: 22%
Vd [27]: 0.9 L/kg
Structure (SMILES): Nc1cc2c(ccc(=O)n2-c2c(F)cccc2F)c(-c2ccc(F)cc2F)n1
ED50 [10]: 0.22 mg/kg
inhibition in vivo at 3 mg/kg [4]: 95%
inhibition in vivo at 1 mg/kg [16]: 79%
inhibition in vivo at 1 mg/kg ([16]; read-out: Inhibition): 79%
inhibition in vivo at 0.3 mg/kg [17]: > 90%
inhibition in vivo at 0.3 mg/kg [18]: 54%
inhibition in vivo at 3 mg/kg [6]: 97%
inhibition in vivo at 3 mg/kg [8]: 92%
inhibition in vivo at 0.1 mg/kg [19]: 38%
inhibition in vivo at 0.1 mg/kg [20]: 53%
inhibition in vivo at 1 mg/kg [21]: 65%
inhibition in vivo at 0.3 mg/kg [23]: 75%
inhibition in vivo at 3 mg/kg [26]: 80%

Cmax [28]: 3.5 µM
half-life [29]: 9.9 h
bioavailability [30]: 98%
IC50 [3]: 200 nM
Structure (SMILES): O=c1ccc2c(-c3ccc(F)cc3F)[n+]([O-])ccc2n1-c1c(Cl)cccc1Cl
inhibition in vivo at 3 mg/kg [8]: 80%

IC50 [1]: 73 nM
IC50 [3]: 7.3 nM
Structure (SMILES): CNc1cc2c(ccc(=O)n2-c2c(F)cccc2F)c(-c2ccc(F)cc2F)n1

IC50 [1]: 145 nM
IC50 [3]: 7 nM
Structure (SMILES): O=c1ccc2c(-c3ccc(F)cc3F)nccc2n1-c1c(F)cccc1F
